Results published in ChEMBL document CHEMBL4138271, “Crystal Structures and Human Leukemia Cell Apoptosis Inducible Activities of Parthenolide Analogues Isolated from Piptocoma rufescens” (J Nat Prod, 2018).
Calls of active or inactive are those of the source. No cut-off for these calls is given here.

Assays:
[1] = tested on: MOLM-13; assay: Cytotoxicity against human MOLM13 cells after 72 hrs by MTS assay; assay type: functional, cell-based; settings: MOLM-13, 72 h
[2] = tested on: EOL1; assay: Cytotoxicity against human EOL-1 cells after 72 hrs by MTS assay; assay type: functional, cell-based; settings: EOL1, 72 h
[3] = tested on: HT-29; assay: Cytotoxicity against human HT-29 cells after 72 hrs by MTS assay; assay type: functional, cell-based; settings: HT-29, 72 h
[4] = tested on: MOLM-13; assay: Synergistic antileukemic activity against human MOLM13 cells assessed as concentration required for <= 75% cell survival after 72 hrs in presence of midostaurin by CellTiter 96 AQueous One solution cell proliferation assay; assay type: functional
[5] = tested on: EOL1; assay: Synergistic antileukemic activity against human EOL-1 cells assessed as concentration required for <= 75% cell survival after 72 hrs in presence of midostaurin by CellTiter 96 AQueous One solution cell proliferation assay; assay type: functional
[6] = tested on: MOLM-13; assay: Induction of apoptosis in human MOLM13 cells assessed as live cells at 1.3 uM after 24 hrs by Annexin-V FITC/7-AAD staining based flow cytometric method (reference value: 86.8%); assay type: functional
[7] = tested on: MOLM-13; assay: Induction of apoptosis in human MOLM13 cells assessed as early apoptotic cells at 1.3 uM after 24 hrs by Annexin-V FITC/7-AAD staining based flow cytometric method (reference value: 11.8%); assay type: functional
[8] = tested on: MOLM-13; assay: Induction of apoptosis in human MOLM13 cells assessed as late apoptotic cells at 1.3 uM after 24 hrs by Annexin-V FITC/7-AAD staining based flow cytometric method (reference value: 1.43%); assay type: functional
[9] = tested on: MOLM-13; assay: Induction of apoptosis in human MOLM13 cells assessed as necrotic cells at 1.3 uM after 24 hrs by Annexin-V FITC/7-AAD staining based flow cytometric method (reference value: 0%); assay type: functional
[10] = tested on: MOLM-13; assay: Induction of apoptosis in human MOLM13 cells assessed as live cells at 2.5 uM after 24 hrs by Annexin-V FITC/7-AAD staining based flow cytometric method (reference value: 86.8%); assay type: functional
[11] = tested on: MOLM-13; assay: Induction of apoptosis in human MOLM13 cells assessed as early apoptotic cells at 2.5 uM after 24 hrs by Annexin-V FITC/7-AAD staining based flow cytometric method (reference value: 11.8%); assay type: functional
[12] = tested on: MOLM-13; assay: Induction of apoptosis in human MOLM13 cells assessed as late apoptotic cells at 2.5 uM after 24 hrs by Annexin-V FITC/7-AAD staining based flow cytometric method (reference value: 1.43%); assay type: functional
[13] = tested on: MOLM-13; assay: Induction of apoptosis in human MOLM13 cells assessed as necrotic cells at 2.5 uM after 24 hrs by Annexin-V FITC/7-AAD staining based flow cytometric method (reference value: 0%); assay type: functional
[14] = tested on: MOLM-13; assay: Induction of apoptosis in human MOLM13 cells assessed as live cells at 5 uM after 24 hrs by Annexin-V FITC/7-AAD staining based flow cytometric method (reference value: 86.8%); assay type: functional
[15] = tested on: MOLM-13; assay: Induction of apoptosis in human MOLM13 cells assessed as early apoptotic cells at 5 uM after 24 hrs by Annexin-V FITC/7-AAD staining based flow cytometric method (reference value: 11.8%); assay type: functional
[16] = tested on: MOLM-13; assay: Induction of apoptosis in human MOLM13 cells assessed as late apoptotic cells at 5 uM after 24 hrs by Annexin-V FITC/7-AAD staining based flow cytometric method (reference value: 1.43%); assay type: functional
[17] = tested on: MOLM-13; assay: Induction of apoptosis in human MOLM13 cells assessed as necrotic cells at 5 uM after 24 hrs by Annexin-V FITC/7-AAD staining based flow cytometric method (reference value: 0%); assay type: functional
[18] = tested on: EOL1; assay: Induction of apoptosis in human EOL-1 cells assessed as live cells at 1.3 uM after 24 hrs by Annexin-V FITC/7-AAD staining based flow cytometric method (reference value: 97.5%); assay type: functional
[19] = tested on: EOL1; assay: Induction of apoptosis in human EOL-1 cells assessed as early apoptotic cells at 1.3 uM after 24 hrs by Annexin-V FITC/7-AAD staining based flow cytometric method (reference value: 1.94%); assay type: functional
[20] = tested on: EOL1; assay: Induction of apoptosis in human EOL-1 cells assessed as late apoptotic cells at 1.3 uM after 24 hrs by Annexin-V FITC/7-AAD staining based flow cytometric method (reference value: 0.535%); assay type: functional
[21] = tested on: EOL1; assay: Induction of apoptosis in human EOL-1 cells assessed as necrotic cells at 1.3 uM after 24 hrs by Annexin-V FITC/7-AAD staining based flow cytometric method (reference value: 0.032%); assay type: functional
[22] = tested on: EOL1; assay: Induction of apoptosis in human EOL-1 cells assessed as live cells at 2.5 uM after 24 hrs by Annexin-V FITC/7-AAD staining based flow cytometric method (reference value: 97.5%); assay type: functional
[23] = tested on: EOL1; assay: Induction of apoptosis in human EOL-1 cells assessed as early apoptotic cells at 2.5 uM after 24 hrs by Annexin-V FITC/7-AAD staining based flow cytometric method (reference value: 1.94%); assay type: functional
[24] = tested on: EOL1; assay: Induction of apoptosis in human EOL-1 cells assessed as late apoptotic cells at 2.5 uM after 24 hrs by Annexin-V FITC/7-AAD staining based flow cytometric method (reference value: 0.535%); assay type: functional
[25] = tested on: EOL1; assay: Induction of apoptosis in human EOL-1 cells assessed as necrotic cells at 2.5 uM after 24 hrs by Annexin-V FITC/7-AAD staining based flow cytometric method (reference value: 0.032%); assay type: functional
[26] = tested on: EOL1; assay: Induction of apoptosis in human EOL-1 cells assessed as live cells at 5 uM after 24 hrs by Annexin-V FITC/7-AAD staining based flow cytometric method (reference value: 97.5%); assay type: functional
[27] = tested on: EOL1; assay: Induction of apoptosis in human EOL-1 cells assessed as early apoptotic cells at 5 uM after 24 hrs by Annexin-V FITC/7-AAD staining based flow cytometric method (reference value: 1.94%); assay type: functional
[28] = tested on: EOL1; assay: Induction of apoptosis in human EOL-1 cells assessed as late apoptotic cells at 5 uM after 24 hrs by Annexin-V FITC/7-AAD staining based flow cytometric method (reference value: 0.535%); assay type: functional
[29] = tested on: EOL1; assay: Induction of apoptosis in human EOL-1 cells assessed as necrotic cells at 5 uM after 24 hrs by Annexin-V FITC/7-AAD staining based flow cytometric method (reference value: 0.032%); assay type: functional
[30] = tested on: MOLM-13; assay: Induction of apoptosis in human MOLM13 cells assessed as caspase-3 activation at 10 uM after 72 hrs by immunoblotting analysis; assay type: functional, cell-based
Method in brief: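 MOLM-13 cells treated 72 h with test compounds at 10 μM or PKC412 at 10 nM. Cells washed in ice-cold PBS, lysed at 10^8 cells/mL in NP-40 hypertonic buffer (pH 7.5) with protease/phosphatase inhibitors, then run on SDS-PAGE and PVDF. Blots probed 12 h with rabbit monoclonal cleaved caspase-3 (Asp175), β-actin as loading control. Representative of three independent experiments.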

[31] = tested on: EOL1; assay: Induction of apoptosis in human EOL-1 cells assessed as caspase-3 activation at 10 uM after 72 hrs by immunoblotting analysis; assay type: functional, cell-based
Method in brief: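 EOL-1 cells (RPMI 1640, 10% FBS, 37 °C, 5% CO2) exposed 72 h; compounds at 10 μM, PKC412 at 10 nM. Harvested, PBS-washed, lysed in hypertonic NP-40 buffer with protease/phosphatase inhibitors; SDS-PAGE, PVDF transfer, rabbit monoclonal cleaved caspase-3 (Asp175) antibody 12 h, secondary 1 h, chemiluminescent detection; β-actin loading control. Representative blots of three independent experiments.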

[32] = target: Transcription factor p65 (Homo sapiens) (UniProt Q04206); assay: Inhibition of NFkappaB p65 in human MOLM13 cells at 10 uM after 72 hrs by immunoblotting method; assay type: cell-based
Chain of Transcription factor p65 (Homo sapiens) (Q04206 whole entry): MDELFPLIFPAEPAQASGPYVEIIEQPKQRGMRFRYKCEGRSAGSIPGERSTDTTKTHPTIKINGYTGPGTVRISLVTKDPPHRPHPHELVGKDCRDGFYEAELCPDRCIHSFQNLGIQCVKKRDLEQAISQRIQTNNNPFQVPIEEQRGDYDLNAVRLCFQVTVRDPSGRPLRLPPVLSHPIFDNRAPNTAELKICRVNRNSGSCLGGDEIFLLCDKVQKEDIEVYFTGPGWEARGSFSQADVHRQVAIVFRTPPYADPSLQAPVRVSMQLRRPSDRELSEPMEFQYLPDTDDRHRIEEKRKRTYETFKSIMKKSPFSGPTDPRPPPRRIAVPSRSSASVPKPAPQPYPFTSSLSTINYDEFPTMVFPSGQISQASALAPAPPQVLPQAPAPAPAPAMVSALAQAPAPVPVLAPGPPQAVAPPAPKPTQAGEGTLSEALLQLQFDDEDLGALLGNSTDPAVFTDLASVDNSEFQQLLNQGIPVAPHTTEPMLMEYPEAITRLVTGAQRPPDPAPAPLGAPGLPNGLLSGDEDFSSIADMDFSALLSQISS
Method in brief: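 MOLM-13 or EOL-1 cells treated 72 h at 10 μM. Cells washed in ice-cold PBS and lysed in hypertonic NP-40 buffer (10 mM HEPES pH 7.5, 0.5 M NaCl) with protease/phosphatase inhibitors. Protein measured by BCA; SDS-PAGE onto PVDF. Probed 12 h with rabbit monoclonal NF-κB-p65 antibody, goat β-actin as loading control, then chemiluminescence. Blots representative of three independent experiments.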

**Q.** With C=C1C(=O)O[C@@H]2C[C@@H](C)/C=C\C(=O)[C@](C)(OC(C)=O)C[C@H](OC(=O)/C(C)=C\C)[C@@H]12 as the molecule, how does the IC50 [1] read?
**A.** The IC50 was 4.3 µM.

**Q.** And the IC50 [2]?
**A.** Its IC50 is 4.3 µM.

**Q.** What about the IC50 [3] of the same molecule?
**A.** Its IC50 is 1.2 µM.

**Q.** And the Activity [4]?
**A.** The Activity was 1.9 µM.

**Q.** What about the Activity [5] of the same molecule?
**A.** Its Activity is 2.5 µM.

**Q.** And the Activity [6]?
**A.** The Activity was 90.8%.

**Q.** What about the Activity [7] of the same molecule?
**A.** Its Activity is 7.82%.

**Q.** What about the Activity [8] of the same molecule?
**A.** The Activity was 1.28%.

**Q.** What about the Activity [9] of the same molecule?
**A.** The Activity was 0.147%.

**Q.** And the Activity [10]?
**A.** Its Activity is 86.5%.

**Q.** And the Activity [11]?
**A.** Its Activity is 10.5%.

**Q.** And the Activity [12]?
**A.** Its Activity is 2.77%.

**Q.** What about the Activity [13] of the same molecule?
**A.** Its Activity is 0.276%.

**Q.** And the Activity [14]?
**A.** The Activity was 0.583%.

**Q.** What about the Activity [15] of the same molecule?
**A.** Its Activity is 0.349%.

**Q.** What about the Activity [16] of the same molecule?
**A.** The Activity was 73.6%.

**Q.** And the Activity [17]?
**A.** Its Activity is 25.5%.

**Q.** And the Activity [18]?
**A.** Its Activity is 96.7%.

**Q.** And the Activity [19]?
**A.** Its Activity is 1.87%.

**Q.** And the Activity [20]?
**A.** Its Activity is 1.36%.

**Q.** What about the Activity [21] of the same molecule?
**A.** Its Activity is 0.053%.

**Q.** What about the Activity [22] of the same molecule?
**A.** The Activity was 63.8%.

**Q.** And the Activity [23]?
**A.** The Activity was 1.33%.

**Q.** What about the Activity [24] of the same molecule?
**A.** Its Activity is 32.1%.

**Q.** And the Activity [25]?
**A.** The Activity was 2.72%.

**Q.** What about the Activity [26] of the same molecule?
**A.** The Activity was 2.79%.

**Q.** And the Activity [27]?
**A.** The Activity was 0.031%.

**Q.** What about the Activity [28] of the same molecule?
**A.** The Activity was 92.9%.

**Q.** And the Activity [29]?
**A.** Its Activity is 4.73%.

**Q.** What about the Activity [30] of the same molecule?
**A.** The Activity was “Active”.

**Q.** What about the Activity [31] of the same molecule?
**A.** The Activity was “Active”.

**Q.** What about the inhibition [32] of the same molecule?
**A.** The inhibition was “Active”.
